From ChEMBL document CHEMBL1147363, “Inhibitory effect of carnosic acid on HIV-1 protease in cell-free assays [corrected]” (J Nat Prod, 1993)
In brackets after ≈: the same amount, converted by molar mass. Activity calls are given as the source filed them. The rule behind the calls is not given here.

Columns and labels:
[1] = target: Protease (Human immunodeficiency virus 1) (UniProt Q9YQ12); test: Inhibition of HIV1 recombinant protease expressed in Escherichia coli BL21 (DE3) cells by SDS-PAGE
Cathepsin D (Bos taurus) = target: T1, Cathepsin D (Bos taurus) (UniProt P80209); test: Inhibition of bovine spleen cathepsin D up to 10 ug/ml
T1 sequence (whole entry): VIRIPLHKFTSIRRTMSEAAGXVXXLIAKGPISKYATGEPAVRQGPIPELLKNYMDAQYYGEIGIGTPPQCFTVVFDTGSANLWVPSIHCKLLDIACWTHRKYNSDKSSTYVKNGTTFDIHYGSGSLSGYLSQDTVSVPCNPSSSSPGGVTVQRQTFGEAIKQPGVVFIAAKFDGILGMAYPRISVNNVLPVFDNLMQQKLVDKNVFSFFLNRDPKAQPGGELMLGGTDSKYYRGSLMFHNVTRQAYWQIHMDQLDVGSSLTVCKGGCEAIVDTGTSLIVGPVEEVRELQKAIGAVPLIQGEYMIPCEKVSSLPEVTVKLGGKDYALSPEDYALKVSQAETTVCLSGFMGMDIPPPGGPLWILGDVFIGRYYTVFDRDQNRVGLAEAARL
How it was run: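 Cathepsin D purified from bovine spleen, 40 nM final. Compound (DMSO stock diluted in 0.1 M Na acetate pH 3.5) preincubated with enzyme 10 min. 2% hemoglobin substrate added, 10 min at 37°. Stopped with 0.33 M trichloroacetic acid. Soluble products treated with NaOH and Folin-Ciocalteu reagent; absorbance read at 750 nm. Tested up to 10 μg/ml.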

[2] = system: Human immunodeficiency virus 1; test: Antiviral activity against HIV1 replication infected in human MT2 cells assessed as reduction in plaque formation after 3 days by MTT assay; type: functional; conditions: Human immunodeficiency virus 1, MT2, 72 h
How it was run: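 MT-2 cells pretreated 30 min at room temperature with compound (DMSO stock diluted in RPMI), infected with HIV-1 (3b or rf) 1 h at 36°, washed, then grown 3 days in compound-containing RPMI. Progeny titre measured by plaque assay on poly-L-lysine-coated MT-2 monolayers under agarose overlays, stained with MTT. Activity expressed as percent reduction in titre versus untreated virus; IC90 reported.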

H9 = test: Cytotoxicity against human H9 cells after 3 or 5 days by XTT assay; type: cell-based; conditions: h9, 120 h
How it was run: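 Cells seeded at 1×10^5 per well with graded compound concentrations and grown at 36° for 3 or 5 days depending on cell type. XTT (1 mg/ml, with 0.025 mM phenazine methosulfate) added, 1 h at 36°, OD450 read. TC90 is the concentration giving 90% reduction in viable cells.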

Sus scrofa = species: Sus scrofa; test: Inhibition of pig pepsin up to 10 ug/ml
How it was run: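 Porcine pepsin, 40 nM final. Compound stock diluted in 0.01 M HCl and preincubated with enzyme 10 min at room temperature. 2% hemoglobin substrate (pH 1.8) added, 10 min at 37°. Stopped with 0.33 M TCA; activity by modified Anson hemoglobin method. Tested up to 10 μg/ml.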

Sequence of Protease (Human immunodeficiency virus 1) (Q9YQ12 as listed by the source): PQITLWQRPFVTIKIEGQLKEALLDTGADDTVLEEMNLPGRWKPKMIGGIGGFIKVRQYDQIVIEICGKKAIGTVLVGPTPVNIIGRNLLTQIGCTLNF

| Structure (SMILES) | IC90 [1] [µg/mL] | Activity (Cathepsin D (Bos taurus)) | Activity (Sus scrofa) | IC90 [2] [µg/mL] | TC90 (H9) [µg/mL] |
| --- | --- | --- | --- | --- | --- |
| CC(C)c1cc2c(c(O)c1O)[C@@]1(C(=O)O)CCCC(C)(C)[C@@H]1CC2 [CARNOSIC ACID] | 0.08 | inactive | inactive | 0.32 (≈ 0.963 µM) | 0.36 (≈ 1.08 µM) |
| COc1c(C(C)C)cc2c(c1OC)[C@@]13CCCC(C)(C)[C@@H]1C[C@@H]2OC3=O | > 10 | inactive | inactive |  |  |
| CC(C)c1cc2c(c(O)c1O)[C@@]13CCCC(C)(C)[C@@H]1C[C@@H]2OC3=O | > 10 | inactive | inactive |  |  |
| CC(C)c1cc2c(c(O)c1O)[C@@]13CCCC(C)(C)[C@@H]1[C@H](OC3=O)[C@H]2O | 0.6 | inactive | inactive |  |  |

Continued, in another order:

| IC90 [1] [µg/mL] | Activity (Cathepsin D (Bos taurus)) | Activity (Sus scrofa) | Structure (SMILES) | IC90 [2] [µg/mL] | TC90 (H9) [µg/mL] |
| --- | --- | --- | --- | --- | --- |
| 1.7 | inactive | inactive | CCO[C@H]1c2cc(C(C)C)c(O)c(O)c2[C@@]23CCCC(C)(C)[C@@H]2[C@@H]1OC3=O |  |  |
| 1.5 | inactive | inactive | CO[C@H]1c2cc(C(C)C)c(O)c(O)c2[C@@]23CCCC(C)(C)[C@@H]2[C@@H]1OC3=O |  |  |
